One molecule from article PMC12667952 (bioRxiv, 2025) can be followed below.

Series [1] has as its target T1, hGlyT2^W215F (Homo sapiens, UniProt Q9Y345, W215F).
T1 sequence (Q9Y345 1-797 W215F): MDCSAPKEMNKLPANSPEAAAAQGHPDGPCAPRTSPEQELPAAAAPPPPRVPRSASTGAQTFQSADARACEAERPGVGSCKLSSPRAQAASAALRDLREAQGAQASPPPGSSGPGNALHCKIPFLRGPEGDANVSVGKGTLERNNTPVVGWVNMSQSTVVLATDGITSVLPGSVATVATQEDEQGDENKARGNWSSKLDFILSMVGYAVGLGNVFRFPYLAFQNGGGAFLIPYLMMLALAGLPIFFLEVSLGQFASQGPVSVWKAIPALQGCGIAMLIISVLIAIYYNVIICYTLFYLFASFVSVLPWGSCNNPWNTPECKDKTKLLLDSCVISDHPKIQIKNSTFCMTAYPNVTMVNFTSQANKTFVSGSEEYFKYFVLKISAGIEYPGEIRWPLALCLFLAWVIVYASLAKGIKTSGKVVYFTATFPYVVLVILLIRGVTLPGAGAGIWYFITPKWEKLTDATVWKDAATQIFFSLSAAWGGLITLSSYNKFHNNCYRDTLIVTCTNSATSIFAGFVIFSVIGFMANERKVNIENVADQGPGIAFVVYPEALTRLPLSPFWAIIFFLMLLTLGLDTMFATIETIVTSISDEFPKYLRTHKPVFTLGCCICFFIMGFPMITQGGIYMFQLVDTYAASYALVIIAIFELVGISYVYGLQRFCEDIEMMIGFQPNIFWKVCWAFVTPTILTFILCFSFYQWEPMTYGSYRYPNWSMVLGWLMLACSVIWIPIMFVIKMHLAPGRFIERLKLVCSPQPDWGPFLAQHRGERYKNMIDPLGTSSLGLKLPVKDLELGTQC
The series is classed as cell-based.

For another series, the system named is mice. In words: Side effect scoring. The series is classed as in vivo, mouse. In a few lines: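 Adverse events, including sedation, recorded at each time point as mice were placed in the testing apparatus after i.p. dosing. Each scored 0–3 (none, mild, moderate, severe), and scores averaged per treatment group.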
In the next series the test system is histamine (H1). In words: Cerep panel off-target selectivity screen, H1. It counts as binding. Particulars: 1 × 10^-5 M.
A further series has as its target T2, hGlyT2^WT (Homo sapiens, UniProt Q9Y345).
T2 sequence (Q9Y345 1-797): T1 sequence (Q9Y345 1-797 W215F) with F215W
It counts as cell-based.

The target in series [2] is T1, hGlyT2^W215F. In words: Reversibility. The series is classed as cell-based.
The subject of the next series is muscarinic receptors. Kind of series: Cerep panel off-target selectivity screen, muscarinic receptors. It counts as binding. The conditions noted are these: 1 × 10^-5 M.
The test system of another series is CCI mice. Kind of series: Cold allodynia. It counts as in vivo, mouse. The conditions noted are these: for Peak reduction of response rate to acetone stimulus: by 2-hour time point. In a few lines: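 CCI mice tested 14 days after surgery. […] Acetone-evoked cold allodynia scored before surgery, at t = 0 before dosing, and at 0.5, 1, 1.5, 2, 4 and 6 h. Expressed as % of maximal possible responses. Two-way ANOVA with Dunnett's test versus vehicle.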

Another series relates to adrenergic receptors. Kind of series: Cerep panel off-target selectivity screen, adrenergic receptors. The series is classed as binding. The conditions noted are these: 1 × 10^-5 M.
For another series, the system named is C57BL/6J mice. In words: Conditioned place preference. It counts as in vivo, mouse. Particulars: 50 and 150 mg/kg, i.p.

Residue numbers refer to the chain shown, from its start. “Also recorded” adds a separate entry of the source. Like-named read-outs stand apart in the source and are kept apart here.

On to `CN(C)C1(CNC(=O)c2ccc3c(c2)CCN3C(=O)c2ccccc2)CCOCC1` [RPI-GLYT2–82, 1-benzoyl-N-((4-(dimethylamino)tetrahydro-2H-pyran-4-yl)methyl)indoline-5-carboxamide], for which the IC50 against hGlyT2^W215F [1] is more than 10000 nM; on hGlyT2^WT, 550 nM; against hGlyT2^WT (IC50, inhibition of glycine transport currents, hGlyT2^WT, Xenopus oocytes, currents generated by EC50 (30 μM) glycine, n = 5), 554 nM. Further, the Sedation entry in the series on mice (250 mg/kg (maximal dose)) was “transient sedation”. Also, the “Time to full recovery from sedation” value with mice (250 mg/kg i.p.) is not above 90 min. Also, the “Activity at histamine H1” value in the series with histamine (H1) is “inactive”. Besides, the “Washout of inhibitor from hGlyT2^W215F” value at hGlyT2^W215F [2] was “almost immediate”. Besides, in the series with muscarinic receptors, the “Activity at muscarinic receptors” value is “inactive”. In addition, the “Peak reduction of response rate to acetone stimulus” value came out at 59% with CCI mice (50 mg/kg i.p.) and 62% in the series on CCI mice (100 mg/kg i.p.). In addition, the “Efficacy at alleviating cold allodynia compared to gabapentin” value with CCI mice (50 and 100 mg/kg) is “comparable efficacy to the control compound gabapentin; also recorded: equivalent efficacy”. Further, the “Time of peak anti-allodynia effects, cold allodynia” value with CCI mice (50 and 100 mg/kg) is not above 2 h. The “Activity at adrenergic receptors” value in the series on adrenergic receptors is “inactive”. Further, the “Preference for the paired chamber” value with C57BL/6J mice was “did not increase preference; also recorded: no significant preference”.
